Screening data: PubChem BioAssay, Broad Institute
PGC1a acetyl up: compounds raising PGC1a acetylation signal, primary screen, PGC1a modulator project, cell-based, U2OS, AlphaScreen, signal-increasing mode; overnight; activation, % at 15.6 µM; 350,000 tested, 0.21% active; AID 651723, 2012;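 active = every replicate reaching activation of at least 50%, whatever the mean replicate activation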;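 note: hits raise the AlphaScreen acetylation signal above neutral controls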
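detection = AlphaScreen lysate read | assay system = U2OS cells expressing flag-PGC1a plus GCN5 | input = 7000 cells/well | dosing = one concentration | times = compound overnight at 37 °C, each detection step 1 h RT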
* hit, by the source's call. A selection follows.

SMILES | PGC1a acetyl up
Oc1ccc(Nc2nnc(-c3ccc(O)cc3)c3ccccc23)cc1 | 63*
CCc1nnc(N/N=C/c2c(Cl)cccc2Cl)n1N | -64
COCCCNC(=S)Nc1cc(C)c(C)cc1C | -75
COc1nc(OCCNS(=O)(=O)c2ccc(C)cc2)nc(N(C)C)n1 | -52
CS(=O)(=O)N1CCCC(C(=O)NCc2ccccn2)C1 (stereo unspecified) | -47
CC1(C)CCC[C@]2(C)[C@H]3Cc4cc(O)ccc4O[C@]3(C)CC[C@@H]12 | 67*
CCOC(=O)c1c(NC(=O)c2ccoc2C)sc2c1CCC2 | -57
CCN(C[C@@H]1N[C@@H](CO)[C@H]1c1ccc(-c2ccc(F)cc2)cc1)C(=O)CN(C)C | 59*
C[C@H](CO)N1C[C@H](C)[C@H](CN(C)Cc2ccc(Oc3ccccc3)cc2)Oc2c(NC(=O)Nc3ccc4c(c3)OCO4)cccc2C1=O | -40
CCOC(=O)C(CC)(CC)C(=O)/C=C/c1ccc(Br)cc1 | -57
COc1ccc(C#Cc2c(-c3ccccc3)n(-c3ccccc3)c3ccc(CO)cc23)cc1 | 71*
c1csc(CNc2ncnc3ccc(-c4ccoc4)cc23)c1 | -50
Cn1cnc(S(=O)(=O)N2C[C@@H](O)COC[C@H]3O[C@H](CC(=O)NCc4cc(F)cc(F)c4)CC[C@@H]32)c1 | -43
O=C(O)c1ccc(N/N=C/C(Br)=C/c2ccccc2)cc1 | 54*
O=C(c1ccc([N+](=O)[O-])s1)N1CCc2ccccc2C1 | -47
CC12CC(c3ccccc3O1)N(C(=O)c1ccc(Br)o1)C(=O)N2c1ccccc1 (stereo unspecified) | -44
COc1ccc2cc3cc(C(=O)NCc4cccs4)oc3nc2c1 | 70*
C=CS(=O)(=O)N(Cc1ccc(Cl)c(Cl)c1)C[C@@H](O)CO | 65*
Cc1ccccc1Cn1cnc2c(nnn2Cc2ccc(F)cc2)c1=O | -48
O=C(CC1SC(=NCc2ccccc2)NC1=O)Nc1ccccc1 (stereo unspecified) | 99*
COc1ccc(OC)c(C(=O)/C=C/c2ccccc2C(F)(F)F)c1 | -46
CSc1n[nH]c(NC(=O)c2c(-c3c(Cl)cccc3Cl)noc2C)n1 | -65
Cc1nc2ccccn2c1C(=O)/C=C/c1ccc(F)cc1 | -41
O=C(CS(=O)CC(=O)Nc1cccc2c1CCCC2)Nc1ccc(F)cc1 (stereo unspecified) | 66*
CCCCN(CCCC)CCNC(=O)c1ccc2nc(-c3ccccc3NC(C)=O)c(=O)[nH]c2c1 | -42
SMILES | PGC1a acetyl up
O=C(CC(Nc1ccc(F)cc1)C(=O)O)c1ccccc1 (stereo unspecified) | 76*
O=C(Nc1ccccc1)Nc1cc(Cl)cc(Cl)c1 | -39
O=C(CC1CC1)N[C@@H]1CC[C@H](CCNS(=O)(=O)c2ccc(Cl)cc2)O[C@H]1CO | -64
CN(CCc1ccccc1)C(=O)c1ccc(NC(=O)Cc2ccc(NC(=O)C3CCN(C(=O)C4CCCCC4)CC3)cc2)cc1 | -42
O=C(Cc1ccc2c(c1)OCO2)NN=Cc1ccc([N+](=O)[O-])o1 | 137*
CCOc1ccc(OCc2ccc(C(=O)NN=Cc3ccc[nH]3)cc2)cc1 | -47
COc1ccccc1C(NC(C)=O)c1cc(Cl)c2cccnc2c1O (stereo unspecified) | -46
O=C(Cc1ccccn1)NCC[C@@H]1CC[C@H](NC(=O)Nc2ccc(C(F)(F)F)cc2)[C@@H](CO)O1 | -50
CCc1ccc(C(=O)NNC(=O)Cn2c(=O)cnc3ccccc32)cc1 | -40
O=C(CC1CC1)N[C@@H]1CC[C@@H](CCNS(=O)(=O)c2ccc(Cl)cc2)O[C@@H]1CO | -56
CC(=O)c1ccc(N2CCN(c3ccc(S(=O)(=O)NCCCN(C)C)cc3[N+](=O)[O-])CC2)cc1 | 95*
COc1cccc2c1C(=O)c1c(O)c3c(c(O)c1C2=O)CC(O)(C(C)=O)CC3OC1CC(N(C)C)C(O)C(C)O1 (stereo unspecified) | -40
C=C1C(=O)OC2C1CCC(C)=C1C(=O)C3OC3(C)C12 (stereo unspecified) | 82*
O=c1cc(CSc2ccccn2)[nH]c(=O)[nH]1 | -44
C[C@H]1CN([C@@H](C)CO)C(=O)Cc2cc(NS(=O)(=O)c3ccc(F)cc3)ccc2O[C@@H]1CN(C)C(=O)Nc1ccc2c(c1)OCO2 | -55
CCOc1ccc2nc(NCCCNC(=O)c3cc(OC)c(OC)c(OC)c3)c(C#N)cc2c1 | -42
C#CCN(C[C@@H]1[C@@H](OC(=O)NCc2ccccc2F)[C@@H](OC(=O)NCc2ccccc2F)Cn2c(=O)ccc(=O)n21)S(=O)(=O)c1ccc(C)cc1 | -60
NS(=O)(=O)c1ccc(-c2ccc(/C=C3\C(=O)Nc4cc(Cl)ccc43)o2)cc1 | -49
O=Nc1c2nc3ccccc3n(O)c-2c2ccccc12 | 61*
Nn1cnnc1N/N=C/c1ccc(Cl)c([N+](=O)[O-])c1 | -53
Cc1ccc(NC(=O)c2ccccc2)cc1-n1cnnn1 | -40
CC1CC(C)CN(S(=O)(=O)c2ccc(C(=O)NCCCn3ccnc3)cc2)C1 (stereo unspecified) | 580*
COc1ccccc1C#Cc1ccc2c(c1)O[C@@H](CN(C)Cc1cccnc1)[C@H](C)CN([C@@H](C)CO)S2(=O)=O | -44
O=C(N/N=C/C=C\c1ccccc1[N+](=O)[O-])c1cccnc1 | -42
CC1CCCCC12NC(=O)N(CC(=O)NCc1ccc3c(c1)OCO3)C2=O (stereo unspecified) | -46
SMILES | PGC1a acetyl up
O=C1CCN(S(=O)(=O)c2ccc(Cl)cc2)N1 | 63*
CCCOc1ccc(/C=C/C(=O)O)cc1OC | -62
CN(C)CCNC(=O)c1cccc2c(-c3ccc(F)c(F)c3)coc12 | 78*
CC(C)NC(=O)c1c(O)c2ccccc2[nH]c1=O | 97*
c1ccc(CNc2ncnc3nc[nH]c23)cc1 | -45
O=C(CNc1cccc([N+](=O)[O-])c1)N/N=C/c1ccc([N+](=O)[O-])o1 | 92*
Cc1ccc(Cn2ccc(NC(=O)c3nn(C)cc3[N+](=O)[O-])n2)cc1 | 145*
N#Cc1cccc(C#N)c1NCC1CCCO1 (stereo unspecified) | -43
CCN1CCN(c2nnc(-c3ccccc3)c3ccccc23)CC1 | -46
NC(=O)NC(=O)Nc1ccccc1Cl | -54
O=C(O)c1cccn1Cc1ccccc1F | -54
CCOC(=O)c1ccc(NC(=O)Nc2ccc(F)cc2)cc1 | -45
C[C@H](CO)N1C[C@H](C)[C@H](CN(C)C(=O)CN(C)C)Oc2cc(-c3cncnc3)ccc2S1(=O)=O | -52
CCN(c1ccccc1)S(=O)(=O)c1ccc(OC)c(NC(=O)Cc2ccc(F)cc2)c1 | -40
O=C1C(Nc2ccccc2)=C/C(=N/S(=O)(=O)c2cccs2)c2ccccc21 | -59
O=C(Cn1ncc(Cl)c(Cl)c1=O)N1CCN(S(=O)(=O)c2ccc3ccccc3c2)CC1 | -77
S=C1NC2=C(CCCC2=C2SCCS2)C(c2ccccc2)N1 (stereo unspecified) | -41
COCCSc1ccccc1C(=O)Nc1cc(C)on1 | -51
COc1ccc(Oc2c(Cl)cnn(-c3ccc(F)cc3)c2=O)cc1 | 81*
